Experimental data taken from ChEMBL document CHEMBL4725349, “Discovery of First-in-Class Protein Arginine Methyltransferase 5 (PRMT5) Degraders” (J Med Chem, 2020).
pIC50: −log10 of the molar value. Calls of active or inactive are those of the source. The rule behind the calls is not given here.

Legend:
[1] = test system: MCF7; experiment: Antiproliferative activity against human MCF7 cells at 0.1 to 10 uM incubated for 6 days by CellTiter-Glo assay; assay type: functional, cell-based; conditions: dose microM 0.1-10, time 6.0 day
In short: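 MCF-7 in DMEM + 10% FBS at 37 °C, 5% CO2. Cells exposed to graded concentrations for 6 d, medium with compound refreshed every other day. CellTiter-Glo luminescence, expressed as viability relative to DMSO control; mean ± SD, n = 3.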

[2] = biological target: T1, von Hippel-Lindau disease tumor suppressor/Protein arginine N-methyltransferase 5 (Homo sapiens, UniProt O14744+P40337); experiment: Induction of VHL-mediated PRMT5 degradation in human MCF7 cells at 5 uM incubated for 6 days by Western blot analysis; assay type: cell-based; conditions: time 6.0 day
T1 sequence (O14744 whole entry, looked up): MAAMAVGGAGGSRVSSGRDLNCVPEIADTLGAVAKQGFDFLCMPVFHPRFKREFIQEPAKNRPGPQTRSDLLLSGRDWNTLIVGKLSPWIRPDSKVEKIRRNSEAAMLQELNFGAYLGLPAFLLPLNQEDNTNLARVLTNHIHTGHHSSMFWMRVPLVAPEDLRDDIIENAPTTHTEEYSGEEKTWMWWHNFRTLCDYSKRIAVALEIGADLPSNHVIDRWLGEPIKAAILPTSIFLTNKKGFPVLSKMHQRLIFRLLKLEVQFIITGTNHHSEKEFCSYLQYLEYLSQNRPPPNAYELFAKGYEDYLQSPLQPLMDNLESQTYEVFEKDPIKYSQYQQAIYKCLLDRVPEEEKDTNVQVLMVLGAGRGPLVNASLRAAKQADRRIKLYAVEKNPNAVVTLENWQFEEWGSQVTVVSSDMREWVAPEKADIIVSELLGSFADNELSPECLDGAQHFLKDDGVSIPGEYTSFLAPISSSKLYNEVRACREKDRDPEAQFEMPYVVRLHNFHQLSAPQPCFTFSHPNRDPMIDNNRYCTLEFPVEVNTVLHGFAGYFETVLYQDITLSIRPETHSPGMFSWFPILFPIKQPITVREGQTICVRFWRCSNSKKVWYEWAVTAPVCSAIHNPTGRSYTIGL
T1 sequence (P40337 whole entry, looked up): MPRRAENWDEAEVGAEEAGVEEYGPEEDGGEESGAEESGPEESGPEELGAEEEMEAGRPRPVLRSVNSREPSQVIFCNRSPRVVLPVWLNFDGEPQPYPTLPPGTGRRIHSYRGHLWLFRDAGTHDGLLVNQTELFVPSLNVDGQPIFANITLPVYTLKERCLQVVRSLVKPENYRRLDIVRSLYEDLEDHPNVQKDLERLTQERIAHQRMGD
In short: (§1)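 MCF-7 cells treated 6 d (0.2, 1 and 5 μM for initial screen, or indicated concentrations). RIPA lysates immunoblotted for PRMT5. Band intensity quantified by densitometry to derive DC50 and Dmax as mean ± SD from three independent experiments; screening blots representative of at least two.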

[3] = biological target: PRMT5/MEP50 complex (Homo sapiens) (UniProt O14744+Q9BQA1); experiment: Inhibition of human PRMT5/MEP50 assessed as reduction in methyltransferase activity at 5 uM using histone 4 peptide as substrate in presence of [3H]SAM incubated for 30 mins; assay type: protein-complex assay
[4] = biological target: T1, von Hippel-Lindau disease tumor suppressor/Protein arginine N-methyltransferase 5; experiment: Induction of VHL-mediated PRMT5 degradation in human MCF7 cells at 0.2 to 5 uM incubated for 6 days by Western blot analysis; assay type: cell-based; conditions: dose microM 0.2-5, time 6.0 day; in short: as §1
[5] = biological target: T1, von Hippel-Lindau disease tumor suppressor/Protein arginine N-methyltransferase 5; experiment: Induction of VHL-mediated PRMT5 degradation in human MCF7 cells at 1 to 5 uM incubated for 6 days by Western blot analysis; assay type: cell-based; conditions: dose microM 1-5, time 6.0 day; in short: as §1
[6] = biological target: PRMT5/MEP50 complex (Homo sapiens, UniProt O14744); experiment: Inhibition of human PRMT5/MEP50 assessed as reduction in methyltransferase activity using histone 4 peptide as substrate in presence of [3H]SAM incubated for 30 mins; assay type: protein-complex assay
PRMT5/MEP50 complex, sequence (O14744 whole entry): as the sequence (O14744 whole entry, looked up) above
PRMT5/MEP50 complex, sequence (Q9BQA1 whole entry, further chain): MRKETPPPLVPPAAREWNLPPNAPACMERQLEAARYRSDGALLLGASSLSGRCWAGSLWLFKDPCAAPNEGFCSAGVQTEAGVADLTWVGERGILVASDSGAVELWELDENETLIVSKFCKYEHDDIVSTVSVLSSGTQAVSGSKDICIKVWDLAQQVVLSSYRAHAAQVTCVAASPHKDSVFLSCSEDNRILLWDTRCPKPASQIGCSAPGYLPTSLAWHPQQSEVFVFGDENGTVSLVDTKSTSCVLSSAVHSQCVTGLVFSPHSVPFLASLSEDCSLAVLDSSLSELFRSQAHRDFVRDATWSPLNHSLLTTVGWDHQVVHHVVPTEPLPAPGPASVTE
In short: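 Radiometric FlashPlate assay tracking transfer of the 3H-methyl group from SAM (1 μM) to biotinylated H4 (1–15) peptide by human PRMT5/MEP50 (5 nM). Compounds were preincubated with enzyme and substrate for 20 min at rt. They were tested at 10 concentrations in threefold serial dilution from 5 μM, in duplicate. IC50 is reported as mean ± SD.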

Row | SMILES | Activity [1] | Activity [2] | Activity [4] | other results
1 | Cc1ncsc1-c1ccc([C@H](C)NC(=O)[C@@H]2C[C@@H](O)CN2C(=O)[C@@H](NC(=O)COCCOCCOCCOCCOCC(=O)N2CC(Nc3cc(C(=O)NC[C@H](O)CN4CCCCC4)ncn3)C2)C(C)(C)C)cc1 | inactive | inactive |  | inhibition [3]: 58%
2 | Cc1ncsc1-c1ccc(CNC(=O)[C@@H]2C[C@@H](O)CN2C(=O)[C@@H](NC(=O)CCOCCOCCC(=O)N2CC(Nc3cc(C(=O)NC[C@H](O)CN4CCc5ccccc5C4)ncn3)C2)C(C)(C)C)cc1 |  |  | inactive | 
3 | Cc1ncsc1-c1ccc(CNC(=O)[C@@H]2C[C@@H](O)CN2C(=O)[C@@H](NC(=O)CCCCCCCCCC(=O)N2CC(Nc3cc(C(=O)NC[C@H](O)CN4CCc5ccccc5C4)ncn3)C2)C(C)(C)C)cc1 |  |  | inactive | 
4 | Cc1ncsc1-c1ccc(CNC(=O)[C@@H]2C[C@@H](O)CN2C(=O)[C@@H](NC(=O)COCCOCCOCCOCCOCC(=O)N2CC(Nc3cc(C(=O)NC[C@H](O)CN4CCc5ccccc5C4)ncn3)C2)C(C)(C)C)cc1 |  |  |  | Activity [5]: Active
5 | Cc1ncsc1-c1ccc([C@H](C)NC(=O)[C@H]2C[C@H](O)CN2C(=O)[C@@H](NC(=O)COCCOCCOCCOCCOCC(=O)N2CC(Nc3cc(C(=O)NC[C@H](O)CN4CCc5ccccc5C4)ncn3)C2)C(C)(C)C)cc1 | inactive | inactive |  | pIC50 [6]: 7.92
